# Results from article PMC10413468 (ACS Omega, 2023).
# Columns and labels:
# [1] = test system: A549 (human lung cancer) cells; assay: MTT cytotoxicity assay, A549; type: cell-based
# Outline: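 A549 lung cancer cells grown in low-glucose DMEM with 10% FBS and penicillin/streptomycin (37 °C, 5% CO2). Plated at 1 × 10^4 cells/well. Treated 48 h with dicopper complexes (1–400 or 1–1000 μM) or cisplatin (0.1–20 μM). Wells rinsed with PBS, then MTT 0.5 mg mL–1 for 3 h and DMSO. IC50 from viability vs log[conc]; ≥3 repeats, mean ± SD. SF = IC50(WI-38)/IC50(A549).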
# [2] = test system: PK-59 (pancreas cancer) cells; assay: MTT cytotoxicity assay, PK-59; type: cell-based, human
# Outline: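 PK-59 pancreas cancer cells cultured in RPMI 1640 with 10% FBS and penicillin/streptomycin (37 °C, humidified 5% CO2). 1 × 10^4 cells/well exposed 48 h to dicopper complexes (1–400 or 1–1000 μM) or cisplatin (0.1–20 μM). After PBS rinses, MTT 0.5 mg mL–1 for 3 h, then DMSO. IC50 from viability vs log[conc]; ≥3 repeats, mean ± SD. SF = IC50(2C6)/IC50(PK-59).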
# [3] = test system: 2C6 (human embryonic pancreas normal) cells; assay: MTT cytotoxicity assay, 2C6; type: cell-based; details: read-out: IC50 2C6 (normal), pancreas, 48 h, mean ± SD
# Outline: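 2C6 pancreas normal cells kept in Ham F10 with 10% newborn calf serum, 5% FBS, 2.5% horse serum and penicillin/streptomycin at 37 °C, 5% CO2. Seeded at 1 × 10^4 cells/well. Exposed 48 h to dicopper complexes (1–400 or 1–1000 μM) or cisplatin (0.1–20 μM); medium-only controls. PBS rinses, MTT 0.5 mg mL–1 for 3 h, DMSO solubilisation. IC50 from viability vs log[conc]; ≥3 repeats, mean ± SD.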
# [4] = test system: WI-38 (human lung fibroblast normal) cells; assay: MTT cytotoxicity assay, WI-38; type: cell-based; details: read-out: IC50 WI-38 (normal), lung, 48 h, mean ± SD
# Outline: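 WI-38 lung fibroblast normal cells grown in Eagle's MEM with 10% FBS and penicillin/streptomycin at 37 °C, 5% CO2. 1 × 10^4 cells/well given dicopper complexes (1–400 or 1–1000 μM) or cisplatin (0.1–20 μM) for 48 h; medium-only controls. PBS rinses, MTT 0.5 mg mL–1 for 3 h, DMSO solubilisation. IC50 from viability vs log[conc]; ≥3 repeats, mean ± SD.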
# [5] = test system: HeLa (human cervical cancer) cells; assay: MTT cytotoxicity assay, HeLa; type: cell-based; details: read-out: IC50 HeLa (cancer), cervical, 48 h, mean ± SD
# Outline: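 HeLa cervical cancer cells maintained in high-glucose D-MEM with 10% FBS and penicillin/streptomycin at 37 °C, 5% CO2. 1 × 10^4 cells/well incubated 48 h with dicopper complexes (1–400 or 1–1000 μM) or cisplatin (0.1–20 μM); blank and control wells got medium only. PBS wash, MTT (0.5 mg mL–1, 3 h), formazan dissolved in DMSO. IC50 from viability vs log[conc]; ≥3 repeats, mean ± SD.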
smiles,measurement,setting,value
N.N.[Cl][Pt][Cl] [cisplatin],"SF (selectivity factor), lung","[1]; (IC50 of normal cells)/(IC50 of cancer cells), WI-38/A549, 48 h",2.5
same,IC50,"[1]; read-out: IC50 A549 (cancer), lung, MTT assay, 48 h, mean ± SD",1830 ± 30 nM
same,"SF (selectivity factor), pancreas","[2]; (IC50 of normal cells)/(IC50 of cancer cells), 2C6/PK-59, 48 h",0.6
same,IC50,"[2]; read-out: IC50 PK-59 (cancer), pancreas, MTT assay, 48 h, mean ± SD",2010 ± 20 nM
same,IC50,[3],1150 ± 80 nM
same,IC50,[4],4550 ± 30 nM
same,IC50,[5],930 ± 10 nM
